In ChEMBL document CHEMBL1158417, “Phosphonate analogues of cyclopropavir phosphates and their E-isomers. Synthesis and antiviral activity” (Bioorg Med Chem, 2009):
pEC50: −log10 of the molar value.

Key:
[1] = Cytotoxicity against human Daudi cells; type: cell-based
Human gammaherpesvirus 4 [2] = assay: Antiviral activity against Epstein-Barr virus in human H1 cells by DNA hybridization assay; type: functional, organism-based; details: human gammaherpesvirus 4, H1
[3] = (§1) Cytotoxicity against MEF; type: cell-based; details: mouse, MEF cells
[4] = (§2) Cytotoxicity against HFF by neutral red uptake assay; type: cell-based; details: human, HFF cells
Method in brief: (§3)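 HFF cultures; cytotoxicity determined by neutral red uptake.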

Murid betaherpesvirus 1 = assay: Antiviral activity against Murine cytomegalovirus in MEF by plaque reduction assay; type: functional, organism-based
Method in brief: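 Murine CMV titrated by plaque reduction in mouse embryonic fibroblasts (MEF); EC50 from plaque counts.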

[5] = (§4) Cytotoxicity against HFF by visual cytotoxicity assay; type: cell-based; details: human, HFF cells
Method in brief: (§5)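 Uninfected HFF cultures scored by visual inspection for cytotoxicity in cells unaffected by virus.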

[6] = Cytotoxicity against human CEM cells; type: cell-based; details: CCRF-CEM cells
[7] = (§6) Cytotoxicity against human replicating KB cells; type: cell-based; details: KB cells
Method in brief: (§7)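 Cytotoxicity measured in replicating KB cells, run alongside HSV-1 assays in BSC-1 cells.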

Human alphaherpesvirus 1 [8] = assay: Antiviral activity against Herpes simplex virus type 1 in HFF assessed as inhibition of virus-induced cytopathic effect; type: functional, organism-based
Method in brief: (§8)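 HSV-1 and HSV-2 tested in HFF cultures by inhibition of virus-induced cytopathic effect (CPE); cytotoxicity measured by neutral red uptake.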

Human alphaherpesvirus 2 = assay: Antiviral activity against Herpes simplex virus type 2 in HFF assessed as inhibition of virus-induced cytopathic effect; type: functional, organism-based; method in brief: as §8
Human alphaherpesvirus 3 [9] = assay: Antiviral activity against Varicella zoster virus in HFF assessed as inhibition of virus-induced cytopathic effect; type: functional, organism-based
Method in brief: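 VZV in HFF culture; antiviral activity read by cytopathic effect (CPE) inhibition assay.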

Human gammaherpesvirus 4 [10] = assay: Antiviral activity against Epstein-Barr virus in human Akata cells by DNA hybridization assay; type: functional, organism-based; details: human gammaherpesvirus 4, Akata
Method in brief: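 EBV replication measured by DNA hybridization assay in Akata cells.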

[11] = Cytotoxicity against human Akata cells; type: cell-based
MEF = assay: as §1; type: cell-based; details: mouse, mef
HFF [12] = assay: as §2; type: cell-based; details: human, hff; method in brief: as §3
HFF [13] = assay: as §4; type: cell-based; details: human, hff; method in brief: as §5
Human betaherpesvirus 5 [14] = assay: Antiviral activity against Human cytomegalovirus Towne in HFF by plaque reduction assay; type: functional, organism-based; details: Human betaherpesvirus 5, Towne
Method in brief: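 HCMV Towne or AD169 grown in human foreskin fibroblast (HFF) cultures; plaque reduction read-out for EC50; cytotoxicity judged visually in HFF cells not infected by virus.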

Human betaherpesvirus 5 [15] = assay: Antiviral activity against Human cytomegalovirus Towne expressing wild type UL97 phosphotransferase by plaque reduction assay; type: functional, organism-based; details: Human betaherpesvirus 5, Towne
Method in brief: (§9)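 Plaque reduction with HCMV Towne background strains: wild-type, 2696r (most of UL97 deleted) and E8 (two UL97 point mutations); four drug concentrations, each in duplicate; EC50 read from plaque counts.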

Human betaherpesvirus 5 [16] = assay: Antiviral activity against cyclopropavir-resistant Human cytomegalovirus 2696r expressing most of UL97 phosphotransferase sequence deleted mutant by plaque reduction assay; type: functional, organism-based; details: Human betaherpesvirus 5, 2696r; method in brief: as §9
Human betaherpesvirus 5 [17] = assay: Antiviral activity against drug-resistant Human cytomegalovirus E8 isolate expressing UL97 phosphotransferase with two point mutation in UL97 gene by plaque reduction assay; type: functional, organism-based; details: Human betaherpesvirus 5, E8; method in brief: as §9
Human alphaherpesvirus 1 [18] = assay: Antiviral activity against Herpes simplex virus type 1 in african green monkey BSC1 cells by plaque reduction assay; type: functional, organism-based; details: Human alphaherpesvirus 1, BSC-1
Method in brief: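 HSV-1 plaque reduction in BSC-1 cells; cytotoxicity determined in replicating KB cells.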

KB = assay: as §6; type: cell-based; details: kb; method in brief: as §7
Human betaherpesvirus 5 [19] = assay: Antiviral activity against Human cytomegalovirus AD169 in HFF by cytopathic effect (CPE) inhibition assay; details: Human betaherpesvirus 5, AD169
Human alphaherpesvirus 1 [20] = assay: Antiviral activity against Herpes simplex virus type 1 in african green monkey BSC1 cells by ELISA; type: functional, organism-based; details: Human alphaherpesvirus 1, BSC-1
Method in brief: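 HSV-1 in BSC-1 cells, viral antigen measured by ELISA; cytotoxicity determined in replicating KB cells.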

Human betaherpesvirus 5 [21] = assay: Antiviral activity against Human cytomegalovirus AD169 in HFF by cytopathic effect assay; type: functional, organism-based; details: Human betaherpesvirus 5, AD169
Method in brief: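 HCMV strain AD169 grown in human foreskin fibroblast (HFF) cultures; antiviral effect read as inhibition of virus-induced cytopathic effect (CPE).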

Human alphaherpesvirus 3 [22] = assay: Antiviral activity against Varicella zoster virus in HFF by plaque reduction assay; type: functional, organism-based
Method in brief: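 VZV in HFF culture; antiviral activity measured by plaque reduction assay.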

Compound | pEC50 (Murid betaherpesvirus 1) | CC50 [5] [µM] | pEC50 (Human alphaherpesvirus 1 [8]) | pEC50 (Human alphaherpesvirus 2) | pEC50 (Human alphaherpesvirus 3 [9]) | pEC50 (Human gammaherpesvirus 4 [10]) | CC50 (HFF [12]) [µM] | pEC50 (Human betaherpesvirus 5 [14]) | pEC50 (Human betaherpesvirus 5 [15]) | pEC50 (Human betaherpesvirus 5 [16]) | pEC50 (Human betaherpesvirus 5 [17]) | pEC50 (Human alphaherpesvirus 1 [18]) | pEC50 (Human betaherpesvirus 5 [19]) | also measured
Nc1nc(O)c2ncn(/C=C3/CC34COP(=O)(O)OC4)c2n1 (centres undefined) | 5.14 | > 100 | < 3.52 | 3.62 | < 3.52 |  |  |  |  |  |  |  |  | CC50 [1]: 150 µM; pEC50 (Human gammaherpesvirus 4 [2]): < 4.70; CC50 [3]: > 301 µM; CC50 [4]: > 301 µM; CC50 [6]: > 100 µM; CC50 [7]: > 100 µM
Nc1nc2c(ncn2/C=C2/CC23CCP(=O)(O)OC3)c(=O)[nH]1 (centres undefined) | 6.40 |  | < 3.52 | < 3.52 | < 3.52 | < 4.00 | > 300 | 5.62 | 5.40 | 5.52 | 5.40 | 4.40 | 4.94 | CC50 ([11]; akata): > 100 µM; CC50 (MEF): > 100 µM; CC50 (HFF [13]): > 100 µM; CC50 (KB): > 100 µM
Nc1nc2c(ncn2/C=C2/CC2(CO)CCP(=O)(O)O)c(=O)[nH]1 (centres undefined) | 6.89 | > 100 | 4.23 | 4.12 |  |  |  | 5.66 | 5.46 | 5.52 | 5.49 |  | 5.57 | CC50 ([11]; Akata cells): > 100 µM; pEC50 (Human alphaherpesvirus 1 [20]): 4.82
Nc1nc2c(ncn2/C=C2\CC23CCP(=O)(O)OC3)c(=O)[nH]1 (centres undefined) |  |  |  |  |  | < 4.00 |  | < 4.00 |  |  |  | 4.00 | < 3.52 | 
Nc1nc2c(ncn2/C=C2\CC2(CO)CCP(=O)(O)O)c(=O)[nH]1 (centres undefined) |  |  | < 3.52 | < 3.52 | 3.72 | < 4.00 | > 300 | < 4.00 |  |  |  | 4.00 |  | pEC50 (Human betaherpesvirus 5 [21]): < 3.52
Nc1nc2c(ncn2COCCO)c(=O)[nH]1 [ACYCLOVIR] |  |  | 5.89 | 5.92 |  |  | > 300 |  |  |  |  | 6.52 |  | pEC50 (Human alphaherpesvirus 3 [22]): 5.36
Nc1nc2c(ncn2/C=C2/CC2(CO)CO)c(=O)[nH]1 [FILOCICLOVIR] | 6.57 | > 100 | < 3.42 | < 3.42 | < 3.42 |  |  | 6.34 | 6.22 | 4.55 | 5.10 |  |  | CC50 ([11]; Akata cells): 46 µM; CC50 [3]: > 380 µM; CC50 [4]: > 380 µM; pEC50 (Human alphaherpesvirus 1 [20]): < 4.00; CC50 [7]: > 100 µM
